Data: ChEMBL document CHEMBL1125323, “Potent V2/V1a vasopressin antagonists with C-terminal ethylenediamine-linked retro-amino acids” (J Med Chem, 1992)

Key:
Vasopressin receptor [1] = molecular target: T1, Vasopressin receptor (Rattus norvegicus, UniProt P48974+P30560+Q00788); test: Antiantidiuretic potency in terms of negative logarithm of the effective doses divided by the estimated volume of distribution; assay type: functional, Urine
How it was run: (§1)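 Water-loaded rats under ethanol anesthesia; urine flow followed. USP posterior pituitary reference standard as agonist, all injections intravenous. Effective dose (nmol/kg) is the antagonist dose reducing the response to 2x units of agonist to that of x units alone, interpolated on a log scale between bracketing doses. pA2 = negative log of ED divided by assumed distribution volume 67 mL/kg.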

Vasopressin receptor [2] = molecular target: T1, Vasopressin receptor; test: Antivasopressor potency in terms of negative logarithm of the effective doses divided by the estimated volume of distribution; assay type: functional
How it was run: (§2)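 Rats anesthetized with urethane, pretreated with phenoxybenzamine; blood pressure responses recorded. USP posterior pituitary reference standard as agonist, given intravenously with antagonist. ED (nmol/kg) is the antagonist dose at which 2x units of agonist match the response to x units without antagonist, log-interpolated from doses above and below. In vivo pA2 uses assumed distribution volume 67 mL/kg.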

[3] = molecular target: T2, Vasopressin receptor (Rattus norvegicus) (UniProt P48974+P30560+Q00788); test: Antivasopressor potency in terms of blood pressure response in rats anesthetized with urethane and pretreated with phenoxybenzamine; assay type: functional; how it was run: as §2
[4] = molecular target: T2, Vasopressin receptor (Rattus norvegicus); test: Antiantidiuretic potency in terms of measuring changes in urine flow in water-loaded rats under ethanol anesthesia; assay type: functional; how it was run: as §1

| pA2 (Vasopressin receptor [1]) | pA2 (Vasopressin receptor [2]) | ED [4] [nM/kg] | Compound | ED [3] [nM/kg] |
| --- | --- | --- | --- | --- |
| 7.24 | 8.06 |  | CCOc1ccc(C[C@H]2NC(=O)CC3(CCCCC3)SSC[C@@H](C(=O)NCCNC(=O)[C@H](N)CCCN)NC(=O)[C@H](CC(N)=O)NC(=O)[C@H](C(C)C)NC(=O)[C@H](Cc3ccccc3)NC2=O)cc1 |  |
|  |  | 2.1 | CCOc1ccc(C[C@H]2NC(=O)CC3(CCCCC3)SSC[C@H](C(=O)NCCNC(=O)C(N)CCCN=C(N)N)NC(=O)[C@@H](CC(N)=O)NC(=O)[C@H](C(C)C)NC(=O)[C@@H](Cc3ccccc3)NC2=O)cc1 (some centres not stated) | 0.75 |
| 5.8 | 6.16 |  | CC[C@@H](C)[C@H]1NC(=O)CC2(CCCCC2)SSC[C@@H](C(=O)NCCNC(=O)[C@@H](N)CCCN=C(N)N)NC(=O)[C@H](CC(N)=O)NC(=O)[C@H](C(C)C)NC(=O)[C@H](Cc2ccccc2)NC1=O |  |
|  |  | > 234 | CC(C)C[C@H]1NC(=O)CC2(CCCCC2)SSC[C@H](C(=O)NCCNC(=O)C(N)CCCN=C(N)N)NC(=O)[C@@H](CC(N)=O)NC(=O)[C@H](C(C)C)NC(=O)[C@@H](Cc2ccccc2)NC1=O (some centres not stated) | 58 |
| 7.82 | 8.09 |  | CCOc1ccc(C[C@H]2NC(=O)CC3(CCCCC3)SSC[C@@H](C(=O)N[C@@H](CCCN=C(N)N)C(=O)NCC(N)=O)NC(=O)[C@H](CC(N)=O)NC(=O)[C@H](C(C)C)NC(=O)[C@H](Cc3ccccc3)NC2=O)cc1 |  |
|  |  | 0.57 | CCOc1ccc(C[C@H]2NC(=O)CC3(CCCCC3)SSC[C@H](C(=O)N3CCCC3C(=O)N[C@@H](CCCN=C(N)N)C(=O)NCCNC(=O)[C@H](N)CCCN=C(N)N)NC(=O)[C@@H](CC(N)=O)NC(=O)[C@H]([C@H](C)CC)NC(=O)[C@@H](Cc3ccccc3)NC2=O)cc1 (some centres not stated) | 0.36 |
| 6.91 | 7.64 |  | CC(C)[C@@H]1NC(=O)[C@H](Cc2ccccc2)NC(=O)[C@@H](Cc2ccccc2)NC(=O)CC2(CCCCC2)SSC[C@@H](C(=O)NCCNC(=O)[C@@H](N)CCCN=C(N)N)NC(=O)[C@H](CC(N)=O)NC1=O |  |
| 8.1 | 8.27 |  | CCOc1ccc(C[C@H]2NC(=O)CC3(CCCCC3)SSC[C@@H](C(=O)N3CCC[C@H]3C(=O)N[C@@H](CCCN=C(N)N)C(=O)NCCNC(=O)[C@@H](N)CCCN=C(N)N)NC(=O)[C@H](CC(N)=O)NC(=O)[C@H]([C@@H](C)CC)NC(=O)[C@H](Cc3ccccc3)NC2=O)cc1 |  |
| 7.68 | 8.15 |  | CCOc1ccc(C[C@H]2NC(=O)CC3(CCCCC3)SSC[C@@H](C(=O)N3CCC[C@H]3C(=O)N[C@@H](CCCN=C(N)N)C(=O)NCCNC(=O)[C@@H](N)CCCN=C(N)N)NC(=O)[C@H](CC(N)=O)NC(=O)[C@H](C(C)C)NC(=O)[C@H](Cc3ccccc3)NC2=O)cc1 |  |
|  |  | 0.81 | CCOc1ccc(C[C@H]2NC(=O)CC3(CCCCC3)SSC[C@H](C(=O)N3CCCC3C(=O)NCCNC(=O)[C@@H](N)CCCN=C(N)N)NC(=O)[C@@H](CC(N)=O)NC(=O)[C@H](C(C)C)NC(=O)[C@@H](Cc3ccccc3)NC2=O)cc1 (some centres not stated) | 0.48 |
|  |  | 1.1 | CCOc1ccc(C[C@H]2NC(=O)CC3(CCCCC3)SSC[C@H](C(=O)N[C@H](CCCN=C(N)N)C(=O)NCC(N)=O)NC(=O)[C@@H](CC(N)=O)NC(=O)[C@H](C(C)C)NC(=O)[C@@H](Cc3ccccc3)NC2=O)cc1 | 0.56 |
|  |  | 8.4 | CC(C)[C@@H]1NC(=O)[C@@H](Cc2ccccc2)NC(=O)[C@@H](Cc2ccccc2)NC(=O)CC2(CCCCC2)SSC[C@H](C(=O)NCCNC(=O)C(N)CCCN=C(N)N)NC(=O)[C@@H](CC(N)=O)NC1=O (some centres not stated) | 1.7 |
|  |  | 4 | CCOc1ccc(C[C@H]2NC(=O)CC3(CCCCC3)SSC[C@H](C(=O)NCCNC(=O)[C@@H](N)CCCN)NC(=O)[C@@H](CC(N)=O)NC(=O)[C@H](C(C)C)NC(=O)[C@@H](Cc3ccccc3)NC2=O)cc1 | 0.59 |
|  |  | 5.7 | CCOc1ccc(C[C@H]2NC(=O)CC3(CCCCC3)SSC[C@H](C(=O)NCCN)NC(=O)[C@@H](CC(N)=O)NC(=O)[C@H](C(C)C)NC(=O)[C@@H](Cc3ccccc3)NC2=O)cc1 | 0.47 |
|  |  | 1.2 | CCOc1ccc(C[C@H]2NC(=O)CC3(CCCCC3)SSC[C@H](C(=O)NCCNC(=O)[C@H](N)CCCCN)NC(=O)[C@@H](CC(N)=O)NC(=O)[C@H](C(C)C)NC(=O)[C@@H](Cc3ccccc3)NC2=O)cc1 | 0.82 |
|  |  | 100 | CC[C@H](C)[C@H]1NC(=O)CC2(CCCCC2)SSC[C@H](C(=O)NCCNC(=O)C(N)CCCN=C(N)N)NC(=O)[C@@H](CC(N)=O)NC(=O)[C@H](C(C)C)NC(=O)[C@@H](Cc2ccccc2)NC1=O (some centres not stated) | 47 |
|  |  | 1.4 | CCOc1ccc(C[C@H]2NC(=O)CC3(CCCCC3)SSC[C@H](C(=O)N3CCCC3C(=O)N[C@H](CCCN=C(N)N)C(=O)NCCNC(=O)[C@H](N)CCCN=C(N)N)NC(=O)[C@@H](CC(N)=O)NC(=O)[C@H](C(C)C)NC(=O)[C@@H](Cc3ccccc3)NC2=O)cc1 (some centres not stated) | 0.51 |
|  |  | 1.9 | CCOc1ccc(C[C@H]2NC(=O)CC3(CCCCC3)SSC[C@H](C(=O)NCCNC(=O)[C@H](N)CCCN)NC(=O)[C@@H](CC(N)=O)NC(=O)[C@H](C(C)C)NC(=O)[C@@H](Cc3ccccc3)NC2=O)cc1 | 1.06 |
|  |  | 18 | CCOc1ccc(C[C@H]2NC(=O)CC3(CCCCC3)SSC[C@H](C(=O)NCCNC(=O)CN)NC(=O)[C@@H](CC(N)=O)NC(=O)[C@H](C(C)C)NC(=O)[C@@H](Cc3ccccc3)NC2=O)cc1 | 1.66 |
|  |  | 1.2 | CCOc1ccc(C[C@H]2NC(=O)CC3(CCCCC3)SSC[C@H](C(=O)N3CCCC3C(=O)NCCNC(=O)[C@@H](N)CCCCN)NC(=O)[C@@H](CC(N)=O)NC(=O)[C@H](C(C)C)NC(=O)[C@@H](Cc3ccccc3)NC2=O)cc1 (some centres not stated) | 0.57 |
|  |  | 0.83 | CCOc1ccc(C[C@H]2NC(=O)CC3(CCCCC3)SSC[C@H](C(=O)NCCNC(=O)[C@@H](N)CCCN=C(N)N)NC(=O)[C@@H](CC(N)=O)NC(=O)[C@H](C(C)C)NC(=O)[C@@H](Cc3ccccc3)NC2=O)cc1 | 0.47 |
|  |  | 0.65 | CCOc1ccc(C[C@H]2NC(=O)CC3(CCCCC3)SSC[C@H](C(=O)N[C@H](CCCN=C(N)N)C(=O)NCC(=O)NCCN)NC(=O)[C@@H](CC(N)=O)NC(=O)[C@H](C(C)C)NC(=O)[C@@H](Cc3ccccc3)NC2=O)cc1 | 0.59 |
|  |  | 1.8 | CCOc1ccc(C[C@H]2NC(=O)CC3(CCCCC3)SSC[C@H](C(=O)NCCNC(=O)[C@@H](CCCN=C(N)N)NC(=O)[C@H](N)CCCN=C(N)N)NC(=O)[C@@H](CC(N)=O)NC(=O)[C@H](C(C)C)NC(=O)[C@@H](Cc3ccccc3)NC2=O)cc1 | 0.86 |
|  |  | 0.91 | CCOc1ccc(C[C@H]2NC(=O)CC3(CCCCC3)SSC[C@H](C(=O)N[C@H](CCCN=C(N)N)C(=O)NCC(=O)NCCNC(=O)[C@H](N)CCCN=C(N)N)NC(=O)[C@@H](CC(N)=O)NC(=O)[C@H](C(C)C)NC(=O)[C@@H](Cc3ccccc3)NC2=O)cc1 | 0.73 |
|  |  | 27 | CCOc1ccc(C[C@@H]2NC(=O)CC3(CCCCC3)SSC[C@H](C(=O)NCCNC(=O)C(N)CCCN=C(N)N)NC(=O)[C@@H](CC(N)=O)NC(=O)[C@H](C(C)C)NC(=O)[C@@H](Cc3ccccc3)NC2=O)cc1 (some centres not stated) | 0.76 |
|  |  | 0.82 | CCOc1ccc(C[C@H]2NC(=O)CC3(CCCCC3)SSC[C@H](C(=O)N3CCCC3C(=O)NCCNC(=O)[C@@H](N)CCCN)NC(=O)[C@@H](CC(N)=O)NC(=O)[C@H](C(C)C)NC(=O)[C@@H](Cc3ccccc3)NC2=O)cc1 (some centres not stated) | 0.95 |
